Measured values as given in PubChem BioAssay AID686992 (Broad Institute, 2013).
The campaign covered roughly 260,000 compounds. About 960 (0.37%) were called active.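 The calls were made as follows: active = mean E-selectin-positive cell signal at least 10% of the positive control, reached in at least 60% of replicates, without over 20% cell loss; inconclusive = no rule given, readout overlaps actives, possibly toxicity-flagged; inactive = the rest, including those meeting only one limit.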 This excerpt belongs to a sample that is enriched for actives.

Each compound was assayed against E-selectin (Homo sapiens) (UniProt P16581) (assay: E-selectin induction in HUVECs, primary screen, imaging, HUVEC, immunofluorescence imaging, single point (AID 686992;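 also: signal is the percent of cells scored E-selectin positive by PE staining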)). Conditions: at 7.58 µM, active compounds read high, normalized: neutral wells 0, TNF-alpha wells 100.
Summary of the method: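 Test system: HUVEC; input: 3,000 HUVEC/well; measured by: immunofluorescence imaging; read-out: % PE-positive cells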

Chain of E-selectin (Homo sapiens) (P16581 whole entry, looked up): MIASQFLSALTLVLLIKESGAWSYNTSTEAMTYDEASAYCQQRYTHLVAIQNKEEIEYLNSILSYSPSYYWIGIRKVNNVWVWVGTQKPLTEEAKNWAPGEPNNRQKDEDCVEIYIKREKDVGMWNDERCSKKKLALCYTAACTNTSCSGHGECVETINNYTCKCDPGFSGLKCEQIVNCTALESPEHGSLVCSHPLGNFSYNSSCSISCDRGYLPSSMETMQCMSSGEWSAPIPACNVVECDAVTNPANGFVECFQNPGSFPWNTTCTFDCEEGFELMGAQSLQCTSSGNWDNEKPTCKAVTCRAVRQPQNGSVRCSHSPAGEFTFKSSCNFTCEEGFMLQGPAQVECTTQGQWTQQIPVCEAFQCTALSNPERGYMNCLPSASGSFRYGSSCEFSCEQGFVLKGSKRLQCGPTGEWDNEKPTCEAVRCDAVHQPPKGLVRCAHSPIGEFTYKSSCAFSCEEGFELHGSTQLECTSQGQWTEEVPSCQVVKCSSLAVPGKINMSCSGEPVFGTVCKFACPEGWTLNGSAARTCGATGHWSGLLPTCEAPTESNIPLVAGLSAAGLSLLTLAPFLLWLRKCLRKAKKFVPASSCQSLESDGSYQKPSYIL

SMILES | activation
CSc1ncccc1C(=O)N1CCCC(Nc2ccc(F)c(F)c2)C1 (stereo unspecified) | -0.156% (inactive)
O=C(NC[C@H]1[C@@H](c2ccccc2)[C@H](CO)N1CC1CC1)c1cccnc1 | 0.036% (inactive)
C[C@H](CO)N1C[C@H](C)[C@@H](CN(C)S(=O)(=O)c2ccc([N+](=O)[O-])cc2)OCc2ccccc2-c2c(n(C)c3ccccc23)C1=O | 0.251% (inactive)
CN1C(=O)c2cc(NC(=O)C3CCC3)ccc2OC[C@@H]2O[C@@H](CC(=O)NCc3ccccc3F)CC[C@@H]21 | -0.028% (inactive)
COCCCn1c(-c2cccs2)nc2nc3ccccc3nc21 | 42.8% (active)
Cc1noc(C)c1NC(=O)Nc1ccc2c(c1)CC(=O)N([C@H](C)CO)C[C@@H](C)[C@@H](CN(C)Cc1ccc(C(F)(F)F)cc1)O2 | -0.087% (inactive)
COc1ccc2c(c1)c(=Cc1ccc(N(C)C)cc1)c1cc(-c3ccccc3)[n+](C)n12 | 197% (active)
C[C@@H]1CN([C@H](C)CO)C(=O)c2cccc(NC(=O)Nc3cccc4ccccc34)c2O[C@@H]1CN(C)C(=O)Nc1cccc2ccccc12 | -0.224% (inactive)
COC(=O)C[C@@H]1CC[C@@H]2[C@H](COc3ccc(NC(=O)Nc4cccc(F)c4)cc3C(=O)N2C)O1 | 59.2% (active)
CCc1nc2c(OCCOc3ccccc3)cccn2c1N(C)C(=O)c1ccc(OC)cc1 | -0.197% (inactive)
O=C(c1cccnc1)N1C[C@@H]2[C@H](c3ccccc31)[C@@H](CO)N2C(=O)Nc1ccc(F)cc1 | 0.778% (inactive)
C[C@@H]1CCCCO[C@@H](CN(C)C(=O)CCCN(C)C)[C@H](C)CN([C@@H](C)CO)C(=O)c2cc(NC(=O)Nc3ccccc3)ccc2O1 | -0.0275% (inactive)
COc1ccc(-c2nnc3n2CCCCC3)cc1 | 31.2% (active)
Cc1ccc(C(=O)NCC(=O)NCc2cc(=O)n(C)c(=O)n2C)cc1 | 0.0495% (inactive)
COc1ccc(C2=NN(C(C)=O)C(c3ccccc3)C2)cc1 (stereo unspecified) | 0.176% (inactive)
Cc1cc(N2CCN(C(=O)OC(C)(C)C)C[C@H]2C)ccc1N1CCN(Cc2ccccc2)[C@H](C)C1 | 0.115% (inactive)
COc1ccc(C2=NN(C(=O)c3cccnc3)C(c3ccccc3)C2)cc1 (stereo unspecified) | -2.28% (inactive)
O=C(c1ccccc1)N1C[C@@H]2[C@H](c3ccccc31)[C@@H](CO)N2Cc1cc(F)ccc1F | 0.162% (inactive)
CC[C@@H](C)[C@H](NC(=O)CCc1c(C)c2cc3c4c(oc3c(C)c2oc1=O)CCCC4)C(=O)O | -0.004% (inactive)
COCCCNC(=O)C[C@H]1C[C@@]2(C(=O)OC)C(=C[C@H](C(C)(C)C)O[C@@H]2C)N(Cc2ccc3c(c2)OCO3)C1=O | -0.0885% (inactive)
O=C(CCCn1c(=O)c2sccc2n(CC(=O)NCC2CCCO2)c1=O)NCc1ccco1 (stereo unspecified) | 8.64% (inactive)
C[C@H](CO)N1C[C@H](C)[C@@H](CN(C)C(=O)Nc2cccc3ccccc23)Oc2c(NS(=O)(=O)c3ccccc3)cccc2C1=O | -0.43% (inactive)
COc1ccc(CCCNC(=O)C2Cc3c(-c4cccc(C(N)=O)c4)ccnc3O2)cc1 (stereo unspecified) | 0.751% (inactive)
O=C(c1ccco1)N1CCN(C(=S)Nc2cc(F)cc(F)c2)CC1 | -1.13% (inactive)
CCC(=O)Nc1ccc2c(c1)OC[C@H](C)N(CC1CCOCC1)C[C@@H](C)[C@@H](OC)CN(C)C2=O | 0.195% (inactive)
COc1ccc(-c2ccccc2[C@H]2[C@@H](C#N)N(C(=O)C3CCC3)[C@@H]2CO)cc1 | -0.0965% (inactive)

SMILES | activation
COc1ccc2sc(-c3ccc(N(C)C)cc3)c(-c3ccc4cc[nH]c4c3)c2c1 | 0.675% (inactive)
COc1ccc(OC)c(C(O)c2ncc(-c3cccc(C(F)(F)F)c3)[nH]2)c1 (stereo unspecified) | -0.085% (inactive)
COc1ccc(C(C)(O)c2nc(-c3cc(F)cc(F)c3)cs2)cc1 (stereo unspecified) | 0.357% (inactive)
Cc1ccccc1NC(=O)c1cc(S(=O)(=O)Nc2cccc(C(=O)O)c2)ccc1Cl | 65.6% (active)
COc1ccc2c3c(n(C)c2c1)[C@@H](CO)N(C(=O)c1cnccn1)CC31CCN(C(C)=O)CC1 | -0.0775% (inactive)
CO[C@@H]1CN(C)C(=O)c2cc(NS(=O)(=O)c3ccc(C)cc3)ccc2OC[C@H](C)N(Cc2nccs2)C[C@@H]1C | -0.0505% (inactive)
COc1ccc(CN(C)C[C@H]2Oc3ccc(NC(=O)Cn4cnnn4)cc3CC(=O)N([C@@H](C)CO)C[C@@H]2C)cc1 | 52.1% (active)
C[C@H]1CN([C@@H](C)CO)C(=O)c2cccc(NS(=O)(=O)c3cn(C)cn3)c2O[C@H]1CN(C)C(=O)Nc1ccc2c(c1)OCO2 | -9.5% (inactive)
CCOc1cnc(C(=O)NNC(=O)c2ccccc2Br)o1 | 180% (active)
COc1ccc(-c2nn(-c3ccccc3)cc2/C=N/Nc2ccccn2)cc1OC | -1.26% (inactive)
Cc1c(C(=O)Nc2cccc(-c3nnc4n3CCCCC4)c2)oc2ccccc12 | -1.41% (inactive)
COC(=O)N1Cc2ccnnc2CC1c1ccccc1Br (stereo unspecified) | -0.184% (inactive)
COc1ccc(-c2ccccc2C2Cc3nnccc3CN2C(=O)Nc2ccccc2)cc1 (stereo unspecified) | -0.134% (inactive)
C[C@@H]1CN([C@@H](C)CO)C(=O)Cc2cc(NC(=O)Nc3ccc(C(F)(F)F)cc3)ccc2O[C@H]1CN(C)C(=O)Nc1ccc(F)cc1 | -0.224% (inactive)
CCC(C)CN1C(=O)CSCC1(C)C(=O)NCc1ccccc1 (stereo unspecified) | 0.0415% (inactive)
CC1=C(C(=O)N(C(C)C)C(C)C)CC(CC(=O)NCCCCc2ccccc2)C(=O)N1CCC1=CCCCC1 (stereo unspecified) | 1.3% (inactive)
COc1cccc2c1C(=O)c1c(O)c3c(c(O)c1C2=O)CC(O)(C(C)=NNC(=O)c1ccc(Cl)c(Cl)c1)CC3OC1CC(N)C(O)C(C)O1 (stereo unspecified) | 160% (active)
COc1cccc(-c2cc3nc(NCCOc4ccccc4Cl)n(C)c(=O)c3s2)c1 | -0.11% (inactive)
C[C@@H]1CN([C@@H](C)CO)C(=O)c2cc(-c3cccc(F)c3)cnc2O[C@@H]1CN(C)Cc1ccccc1 | -0.282% (inactive)
COc1ccc(C2/C(=C(/O)c3ccccc3)C(=O)C(=O)N2C)c(OC)c1 (stereo unspecified) | 0.122% (inactive)
Cc1noc(C)c1NC(=O)Nc1ccc2c(c1)CC(=O)N([C@@H](C)CO)C[C@@H](C)[C@@H](CN(C)Cc1ccc(Cl)c(Cl)c1)O2 | 449% (active)
CC1(C(=O)Nc2cccc3c2CCCC3)CCN1C(=O)C1(c2ccccc2)CC1 (stereo unspecified) | 0.283% (inactive)
Cc1ccc(Nc2nc(-c3sc(NC(=O)c4ccccc4)nc3C)cs2)cc1 | 0.138% (inactive)
CCOC(=O)[C@H]1Nc2ccc(Cl)cc2[C@@H]2[C@H]1C1CC(c3ccccc31)N2C(=O)OCc1ccccc1 (stereo partly specified) | -3.61% (inactive)
O=C(NN=Cc1ccco1)C(=O)Nc1ccc(Cl)c([N+](=O)[O-])c1 | -0.0805% (inactive)
C[C@H]1CN([C@@H](C)CO)C(=O)Cc2cc(NC(=O)Cc3cn(C)c4ccccc34)ccc2O[C@@H]1CN(C)Cc1ccccc1 | 0.509% (inactive)

SMILES | activation
COC(=O)C[C@H]1CC[C@@H](NC(=O)c2ccccc2)[C@@H](CO)O1 | -0.322% (inactive)
C[C@H](CO)N1C[C@H](C)[C@@H](CN(C)C(=O)NC2CCCCC2)Oc2c(NC(=O)Nc3ccc(F)cc3)cccc2C1=O | 42.3% (active)
CCOC(=O)[C@]12CCC=C1N(Cc1ccco1)C(=O)[C@H](CC(=O)NCc1cccc(C(F)(F)F)c1)C2 | -0.145% (inactive)
O=S(=O)(NCC1CC1)c1ccc(F)c(Cl)c1 | -0.0605% (inactive)
Cc1cc2ccccc2n1CCNC(=O)COc1ccc2ccccc2c1 | 51.8% (active)
CCOC(=O)C1CCN(C(=O)c2ccc3c(=O)n4nc(Nc5ccccc5CC)sc4nc3c2)CC1 | -0.0345% (inactive)
CCCCNC(=O)c1ccccc1NC(=O)C1=C(C)OCCS1 | 0.108% (inactive)
CCOC(=O)C1=C(C(=O)OCC)C2N(Cc3ccc(C#N)cc3)c3ccccc3[C@@]23C[C@@H](C(=O)OC)N(S(=O)(=O)c2ccc(F)cc2)C3=N1 (stereo partly specified) | -0.148% (inactive)
COc1ccccc1-c1ccc([C@H]2[C@H](CO)N(C(=O)C3CC3)C23CN(C(C)=O)C3)cc1 | -0.188% (inactive)
Cc1cc(S(=O)(=O)c2cc3ccc(O)c(C)c3oc2=O)ccc1F | 69.9% (active)
O=C(NC(=S)Nc1ncccn1)c1ccccc1Br | -0.09% (inactive)
CCOC(=O)C1CSCCS(=O)(=O)N1Cc1ccc(Cl)cc1 (stereo unspecified) | 0.0275% (inactive)
COc1ccc(CN(C)C[C@H]2Oc3c(NC(=O)c4cnccn4)cccc3C(=O)N([C@H](C)CO)C[C@@H]2C)cc1 | 39% (active)
COc1ccc(S(=O)(=O)N(C)CC(=O)NCCCN2CCOCC2)cc1Cl | 0.0915% (inactive)
C[C@@H]1CN([C@H](C)CO)C(=O)c2cc(NC(=O)Nc3ccc4c(c3)OCO4)ccc2O[C@@H]1CN(C)Cc1ccc(C(F)(F)F)cc1 | 0.0795% (inactive)
C[C@H](CO)N1C[C@H](C)[C@@H](CN(C)Cc2ccc(C(F)(F)F)cc2)Oc2ccc(NC(=O)CCC(F)(F)F)cc2C1=O | 63.1% (active)
O=C(COC(=O)CCc1c[nH]c2ccccc12)Nc1cccc(Cl)c1 | 5.9% (inactive)
Cc1[nH]nc2c1C(c1ccc(Br)cc1)NC2=O (stereo unspecified) | -0.228% (inactive)
COc1ccccc1S(=O)(=O)N[C@@H]1CC[C@H](CCn2cc(C3CCCC3)nn2)O[C@H]1CO | -0.101% (inactive)
C[C@H](CO)N1C[C@H](C)[C@H](CN(C)C(=O)Nc2ccc(F)cc2)Oc2c(NC(=O)c3cnccn3)cccc2C1=O | 0.893% (inactive)
Cc1ccc(S(=O)(=O)N2CCN(C(=O)Cc3sc(C)nc3-c3ccc(F)cc3)CC2)c(C)c1 | 62.2% (active)
CS(=O)(=O)N1[C@H](CO)[C@H](c2ccccc2)C12CN(C(=O)C1CC1)C2 | 0.098% (inactive)
CCOCCCn1c(NN)nc2ccccc2c1=O | -0.132% (inactive)
Cc1ccc(Nc2nc(Cl)c(C=O)s2)cc1 | 48.9% (active)
